Assay outcomes deposited in PubChem by several laboratories.
Sampled rows, rich in hits. Any-hit rate of the full collection: about 1.5%.
TPT1 inh: inhibitors of Candida albicans tRNA 2'-phosphotransferase TPT1 | recombinant caTPT1, FP RNA substrate dephosphorylation | inhibition, % at 5 µM | hit rate 0.81% among 300,000;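 active = inhibition above the mean of all tested compounds plus 3 SD, set per screening campaign, cut at about 24% in these data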;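 also: plate controls were DMSO alone for no effect and ferristatin control at 100 nM for full effect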
CSN deneddyl inh: CSN deneddylation inhibition | hit rate 0.38% among 360,000 | inhibition, % at 12.5 µM | Purified CSN, SCF-Nedd8-OG deneddylation, fluorescence polarization | Q92905;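 active = pattern-corrected inhibition above about 35%, with an unprinted fluorescence ratio check between 0.5 and 1.5, limit read from the data, passing the limit was not always enough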;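 also: 0% = enzyme with substrate and 100% = substrate without enzyme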
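Assay system: Purified human Csn5 enzyme expressed in HEK293T cells | Amount: Enzyme 0.24 nM | Measured by: Fluorescence polarization readout | Medium: Tris/NaCl/DTT buffer, pH 7.5 | Compound dosing: One concentration, 12.5 µM, 0.25% DMSO | Times: 90 min incubation of compound, enzyme and substrate at room temperature | Control set: no-enzyme wells high, enzyme-with-substrate wells low | Read-out: % inhibition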
Rpn11 inh: inhibitors of human proteasome Rpn11. O00487. human 26S proteasome, Ub4-pepOG fluorescence polarization; 20S core pre-blocked with epoxomicin. inhibition, % at 20 µM. hit rate 0.59% among 360,000;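 active = inhibition at 20 µM, scaled to each plate's controls, above about 33%, limit read from the data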
HNF4A DNA FP: change in binding of human HNF4 alpha to DNA. hit rate 0.3% among 360,000. activity change, % at 10 µM. HNF4a-FITC DNA binding, fluorescence polarization, 1 h; in the data active = activity change above about 30%, passing the limit was not always enough
Target sequence (P41235 whole entry, looked up): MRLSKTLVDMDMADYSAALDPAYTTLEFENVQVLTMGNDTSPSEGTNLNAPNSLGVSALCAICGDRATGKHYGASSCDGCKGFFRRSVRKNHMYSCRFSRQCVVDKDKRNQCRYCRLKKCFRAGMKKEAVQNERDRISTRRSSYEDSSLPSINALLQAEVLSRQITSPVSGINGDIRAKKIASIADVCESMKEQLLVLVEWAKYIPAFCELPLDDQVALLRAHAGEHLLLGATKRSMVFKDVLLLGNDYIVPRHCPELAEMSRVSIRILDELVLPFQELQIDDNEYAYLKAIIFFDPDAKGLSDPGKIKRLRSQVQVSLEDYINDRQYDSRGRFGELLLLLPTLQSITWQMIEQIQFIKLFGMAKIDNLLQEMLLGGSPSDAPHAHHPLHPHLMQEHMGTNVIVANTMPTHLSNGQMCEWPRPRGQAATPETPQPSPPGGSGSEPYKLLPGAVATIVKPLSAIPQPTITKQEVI
caTPT1 confirm: confirmation of Candida albicans TPT1 inhibitors. recombinant caTPT1, fluorescence polarization, RNase T1 coupled. AID 2149. inhibition, % at 5 µM. shares compounds with TPT1 inh. hit rate 74% among 2,400;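 active = inhibition above the primary screen limit, the mean inhibition of all tested compounds plus 3 SD, cut at about 25% in these data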
RNase T1 counter: RNase T1 inhibition in TPT1 counter-screen | shares compounds with TPT1 inh | RNase T1 cleavage, fluorescence polarization, 1536-well | inhibition, % at 5 µM | hit rate 83% among 2,400 | AID 2153;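 active = inhibition above the solvent-only control well mean plus 3 SD, limit set per screening run, cut at about 23% in these data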;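 also: plate controls were DMSO wells with enzyme for no effect and wells without RNase T1 for full effect; inhibitors block cleavage so intact labeled substrate keeps polarization high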
Numbers without * were called inactive; . = no result given.

SMILES	TPT1 inh	CSN deneddyl inh	Rpn11 inh	HNF4A DNA FP	caTPT1 confirm	RNase T1 counter
CC(OC(=O)/C=C/c1ccc2ccccc2n1)C(=O)NCc1ccccc1 (centres undefined)	-4.7	0.5	10.2	2.6	.	.
N#C/C(=C\c1cc(Cl)c(OCc2ccc(Cl)cc2)c(Cl)c1)C(N)=O	1.0	.	.	.	.	.
CCC1(CC)NC(=O)N(CC(=O)Nc2sc3c(c2C(N)=O)CCC3)C1=O	28.1*	40.9*	20.0	3.4	37.5*	48.4*
C=CCN1C(=O)c2cccc3c(N4CCCCC4)ccc(c23)C1=O	64.4*	-65.8	6.1	-21.7	41.4*	57.0*
COc1ccc(N=Cc2ccccc2O)cc1	.	1.1	5.8	3.6	.	.
O=C(COC(=O)CNS(=O)(=O)c1cccc(Br)c1)NC(=O)Nc1ccc2c(c1)OCCO2	-1.6	-4.9	-8.2	1.9	.	.
O=C(CN1C(=O)NC2(CCOc3ccccc32)C1=O)c1ccc(Br)cc1 (centres undefined)	-2.4	3.8	4.9	-1.8	.	.
N=C1/C(=C/c2coc3ccccc3c2=O)C(=O)N=C2SC(c3ccco3)=NN12	58.6*	-65.4	.	23.3	87.7*	97.4*
Cc1ccc(C(=O)NC(Cc2cccc(F)c2)C(=O)O)cc1 (centres undefined)	.	0.5	-4.1	1.2	.	.
N#C/C(C(=O)NCCc1ccccc1)=C1/N=C(NC(=O)c2cccs2)c2ccccc21	3.2	2.7	1.8	8.6	.	.
Cc1ccnc(N/C=C(\C#N)c2nc(-c3cccc(Br)c3)cs2)c1	29.5*	-71.6	.	-13.1	26.4*	40.4*
CCOC(=O)C1=CCN(S(=O)(=O)c2ccccc2Br)C1c1cccc(F)c1 (centres undefined)	.	-0.7	3.2	-4.2	.	.
O=C(O)c1ccccc1C(=O)c1cccc2ccccc12	1.1	2.9	-1.4	4.0	.	.
Cc1ccc(-n2nnnc2C(=Cc2ccc(N(C)C)cc2)c2nnnn2-c2ccc(C)cc2)cc1	14.9	15.3	.	19.8	.	.
CC(C)n1c(CNC(=O)c2ccccc2F)nnc1SCC(=O)c1ccc(F)cc1	.	2.3	11.9	2.8	.	.
CCC1(C)NC(=O)N(CC(=O)Nc2sc3c(c2C(=O)OC)CCCCC3)C1=O (centres undefined)	1.5	2.3	1.3	1.7	.	.
COc1ccc(CCNc2nc(-c3ccc(F)cc3)c(CC(=O)O)s2)cc1OC	98.1*	31.8	30.8	4.2	14.8	23.4*
CCN(C(=O)c1ccco1)c1nc(CC(=O)Nc2ccc(Cl)cc2)cs1	3.1	5.4	9.4	7.9	.	.
CCC(C(=O)O)N1C(=O)/C(=C/c2cccn2C)SC1=S (centres undefined)	118.4*	82.0*	.	101.2*	123.8*	129.7*
CCCCCCCC(=O)OCC(O)CO (centres undefined)	-1.3	-1.8	25.4	1.5	.	.
COC(=O)/C(C#N)=C/c1ccc(OC(=O)c2ccccn2)cc1	26.8*	5.2	.	44.7*	19.1	25.5*
CC(C)NC(=O)c1cc(C2CCCCN2S(=O)(=O)c2cccs2)on1 (centres undefined)	.	-1.9	-3.8	-4.3	.	.
CCn1nc(C(=O)Nc2ccc(S(=O)(=O)Nc3nccs3)cc2)c2ccccc2c1=O	30.6*	-1.5	14.9	-1.5	53.6*	70.8*
O=C(CCN1C(=O)/C(=C/c2cccs2)SC1=S)Nc1ccccc1O	24.2*	12.8	28.4	17.6	25.3*	35.9*
N#Cc1c(-c2ccccc2)nc(SCC(=O)Nc2ccccc2)[nH]c1=O	-4.9	-16.9	0.5	-1.9	.	.
SMILES	TPT1 inh	CSN deneddyl inh	Rpn11 inh	HNF4A DNA FP	caTPT1 confirm	RNase T1 counter
O=C1NC(c2ccco2)Nc2sc3c(c21)CCN(Cc1ccccc1)C3 (centres undefined)	53.0*	22.0	.	4.9	53.2*	62.4*
CC(O)CCC(=O)NNC1=CC(=O)CC(C)(C)C1 (centres undefined)	3.4	.	.	.	.	.
Cn1c(SCC(=O)NC2CCCc3ccccc32)nnc1C1CC1 (centres undefined)	.	-2.1	-4.2	1.6	.	.
O=C(N/C=C/c1ccco1)Nc1cccc(Cl)c1	34.3*	7.7	24.4	0.0	5.0	13.1
COc1ccc(CN2CCN(Cc3cc(=O)oc4cc(C)ccc34)CC2)c(OC)c1OC	26.5*	-0.4	-1.8	0.9	9.5	12.7
O=c1[nH]ncc2c3ccccc3n(Cc3cccc(Cl)c3)c12	69.2*	22.5	.	62.8*	156.8*	136.8*
